PP1 inh – PP1-alpha (human) inhibition in PP5 counter-screen; AID 2235; purified PP1alpha, OMFP fluorescence; actives 0.9% (n = 320,000); inhibition, % at 6.7 µM;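 active = inhibition above the mean inhibition of all tested compounds plus 3 SD, computed separately for each screening campaign, cut at about 15% in these data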
T cell modulator – T cell immune modulation candidate; 2C CD8+ T cell-vesicle binding, flow cytometry; active compounds read low; response (vesicle binding), % at 7 µM; actives 0.068% (n = 330,000); AID 2052;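 active = response, share of CD8 T cells binding vesicles, and their 90th percentile fluorescence all below set limits, cut at about 80% in these data, passing the limit was not always enough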;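 note: values below 100% mean blocked vesicle binding to the CD8+ T cells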
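Read-out – percent CD8+ FL2 mean versus row control · System – murine 2C transgenic CD8+ T lymphocytes · Times – 1.5 h cell–vesicle binding at 37 °C, then 20 min icy labelling · Control set – naked vesicles low, QL9 vesicles with vehicle high · Detection – cytometric PE anti-B7-1 and Alexa647 anti-CD8 signals after 1% paraformaldehyde fixation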
HTR2A ag – mouse HTR2A agonism via beta-arrestin recruitment; activation, % at 7.6 µM; CHO-K1 mHTR2A beta-arrestin complementation, luminescence; percent of 30 µM serotonin response; actives 0.66% (n = 360,000); P35363;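 active = activation above a run cutoff, the mean activation of all tested compounds plus 3 SD, cut at about 14% in these data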
PP5 inh – blocks human protein phosphatase 5 activity. P53041. purified PP5c, OMFP substrate fluorescence. inhibition, % at 6.7 µM. actives 0.18% (n = 320,000). AID 1987;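 active = inhibition above the campaign's mean inhibition across all tested compounds plus 3 SD, cut at about 9.5% in these data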
Target sequence (P53041 whole entry, looked up): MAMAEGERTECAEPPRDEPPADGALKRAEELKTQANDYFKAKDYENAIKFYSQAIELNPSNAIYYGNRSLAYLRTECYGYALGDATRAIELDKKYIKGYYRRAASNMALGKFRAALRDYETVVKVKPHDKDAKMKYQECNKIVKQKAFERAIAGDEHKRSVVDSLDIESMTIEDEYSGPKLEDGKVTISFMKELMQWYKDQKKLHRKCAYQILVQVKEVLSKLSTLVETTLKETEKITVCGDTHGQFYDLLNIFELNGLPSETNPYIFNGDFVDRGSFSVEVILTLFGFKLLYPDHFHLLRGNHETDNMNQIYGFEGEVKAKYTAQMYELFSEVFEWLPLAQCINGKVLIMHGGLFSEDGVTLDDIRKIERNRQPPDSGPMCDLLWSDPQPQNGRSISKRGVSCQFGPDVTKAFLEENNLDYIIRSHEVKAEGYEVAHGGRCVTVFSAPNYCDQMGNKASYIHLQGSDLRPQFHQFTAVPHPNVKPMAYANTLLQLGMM
JMJD2C inh – inhibitors of human GASC-1 (JMJD2C) demethylase. Q9H3R0. GST-JMJD2C(1-420) H3K9me3 demethylation, DELFIA europium. inhibition, % at 2.35 µM. actives 0.069% (n = 330,000);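 active = more than half of a compound's replicate wells show inhibition beyond 50%, single wells judged on their own value; inconclusive = some, but no more than half, of replicates pass 50% inhibition; inactive = no replicate passes 50% inhibition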;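 note: signal counts dimethyl H3K9 product captured on neutravidin plate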
Numbers stand for hits; 0 = inactive; ? = inconclusive; - = not tested or not shown. Most compounds without a hit are left out; they make up all but 1.7% or so of the library.

SMILES	PP1 inh	T cell modulator	HTR2A ag	PP5 inh	JMJD2C inh
COc1ccc(OC)c(NC(=O)C2CCCC2)c1	0	0	0	0	0
c1ccc(-c2ccc(C(c3ccccc3)n3ccnc3)cc2)cc1 (configuration not stated)	16	0	0	0	0
O=C(CCc1nc2sc3c(c2c(=O)[nH]1)CCCC3)Nc1ccccc1Cl	16	0	0	0	0
O=C(Cn1cc(C(=O)COc2ccccc2)c2ccccc21)NCc1ccco1	17	0	0	0	0
O=C(N/N=C/c1ccncc1)c1ccc(NC(=O)c2ccc(Cl)cc2)cc1	30	0	0	0	0
CN=c1scc(-c2cccs2)n1/N=C/c1ccc(O)c(O)c1O	0	0	0	0	0
COc1ccc(C2/C=C\CN(C(=O)Nc3ccccc3-c3ccccc3)CC(=O)N2Cc2ccc(F)cc2)cc1 (configuration not stated)	16	0	0	0	0
Cc1ccc2ccc(C(Nc3ccccn3)c3ccccc3)c(O)c2n1 (configuration not stated)	0	0	0	0	0
COc1cc(CNC2CCCC2)cc(Br)c1OCC(=O)Nc1ccccc1C	0	0	0	0	0
COc1ccc(-c2noc(CN(C)C(=O)c3ccc4c(c3)OCO4)n2)cc1OC	0	0	0	0	0
CCOC(=O)C1=C(CS(=O)(=O)c2ccccc2)NC(=O)NC1c1ccc(OC)c(OC)c1 (configuration not stated)	0	0	0	0	0
CCN(C(=O)CN1C(=O)NC2(CCc3ccccc32)C1=O)C1CCS(=O)(=O)C1 (configuration not stated)	0	0	0	0	0
O=C(C1CCCN(c2ncnc3c2nc2n3CCCCC2)C1)N1CCN(c2ccc(Cl)cc2)CC1 (configuration not stated)	0	0	0	0	0
COc1ccc(/C=N/Nc2cc(N3CCOCC3)ncn2)c(OC)c1	0	0	0	0	0
CCCC(=O)Nc1cc(C(=O)O)ccc1Sc1ccccc1	0	0	0	0	0
CCC(C)[C@H]1CNC(=S)N1CCc1cc(C(F)(F)F)cc(C(F)(F)F)c1 (some centres not stated)	0	0	0	9.6	0
O=C(O)c1ccc(Nc2nc(-c3cccnc3)nc3ccccc23)cc1	0	0	-	0	0
O=C(COc1ccc(S(=O)(=O)N2CCCC2)cc1)NCc1cccnc1	0	0	0	0	0
O=S(=O)(Nc1nccs1)c1ccc(Nc2nnc(-c3ccccc3)c3ccccc23)cc1	17	0	0	0	0
CCC(=O)Nc1ccc(C(=O)CSc2nnc(-c3ccc(NS(=O)(=O)CC)cc3)o2)cc1OC	17	0	0	0	0
CCOC(=O)C1CCN(C(=O)c2cc3ccccc3oc2=O)CC1	0	0	0	0	0
CN(C)S(=O)(=O)c1ccc(NC(=O)CN2CCN(c3ccccn3)CC2)cc1	0	0	0	0	0
CCOc1ccc(CNc2ccc(N3CCCC3)cc2)cc1	16	0	0	0	0
COC(=O)c1ccc(NC(=O)CNC(=O)c2sc3ccccc3c2Cl)cc1	15	0	0	0	0
CCC(Oc1ccc2c(=O)c(-c3ccccc3OC)coc2c1)C(=O)OCc1ccccc1 (configuration not stated)	17	0	0	0	0
SMILES	PP1 inh	T cell modulator	HTR2A ag	PP5 inh	JMJD2C inh
C#CCOCCOCCOCCNc1nc(N2CCN(C(=O)CCCCCCCCCCNC(=O)[C@H](CO)n3cc(CCCCCN)nn3)CC2)nc(N2CCN(C(=O)CCCCCCCCCCNC(=O)[C@H](CCCN=C(N)N)n3cc(C[C@@H](C)CC)nn3)CC2)n1	57	0	-	0	0
COc1ccc(/C=C/C(=O)NC(=S)NCc2ccccc2)cc1OC	16	0	0	0	0
O=C(Nc1ccccc1Cl)Oc1ccc(Cl)cc1Cl	0	27	0	0	-
Cc1ccc(-n2nc(C(=O)c3ccccc3)n3c(=O)c(Cc4ccccc4)nnc23)cc1	17	0	0	0	0
N#CCCSc1ccccc1NC(=O)c1cc(=O)c2ccccc2o1	0	0	0	0	0
O=C(NNS(=O)(=O)c1ccc(C(=O)NC2CCCC2)cc1)c1ccncc1	0	0	0	0	0
Cc1ccc2sc(N(CCCN(C)C)C(=O)c3ccc(S(=O)(=O)N4CCc5ccccc5C4)cc3)nc2c1C	15	0	0	0	0
O=C(NC1CCc2ccccc21)c1cc(COc2cncc(Cl)c2)on1 (configuration not stated)	0	0	0	0	60
Cc1cccc(N(Cc2ccccc2)C(=O)Cc2ccc(S(=O)(=O)N3CCOCC3)s2)c1	17	0	0	0	0
CNC[C@H](CC1CCCCC1)NC[C@H](Cc1ccccc1)NCCC12CC3CC(CC(C3)C1)C2	21	0	0	0	0
S=C1NC[C@H](Cc2ccccc2)N1CCc1cccc2ccccc12	0	0	0	0	0
CC(C)NC(=O)C1(C)CCN1CCC(=O)c1ccccc1 (configuration not stated)	-	-	0	-	-
COC(=O)c1cc(C(=O)Nc2cc(C)ccn2)cc([N+](=O)[O-])c1	0	0	15	0	0
O=C(COC(=O)c1ccc(F)c(S(=O)(=O)N2CCOCC2)c1)NCCc1ccccc1	0	0	0	0	0
CCOc1ccc(CNc2ccc(N3CCN(Cc4ccccc4)CC3)cc2)cc1	0	0	0	0	0
NS(=O)(=O)c1ccc(CCNC(=O)C2CCN(S(=O)(=O)c3cccc4cccnc34)CC2)cc1	0	54	0	0	0
O=C(NCc1ccc(Cl)cc1)c1ccc(CNc2c(N3CCCC3)c(=O)c2=O)cc1	0	0.0	0	0	0
Cc1cc(C)n2c(Nc3c(C)cccc3C)c(-c3ccccn3)nc2n1	-	-	0	-	-
Cc1ccccc1NC(=O)Cc1nc(COC(=O)c2ccccn2)cs1	0	0	0	0	0
CCOC(=O)c1cn(Cc2ccccc2)c2cc(C)nn2c1=O	0	0	0	0	0
Cc1cccc(C(=O)N/N=C/C(C)Cc2ccc3c(c2)OCO3)c1 (configuration not stated)	0	0	0	0	67
O=C(CSc1nc(O)cc(=O)n1-c1ccccc1)Nc1ccc2c3c(cccc13)CC2	16	0	0	0	0

Screens deposited in PubChem by several laboratories.
